Results pooled from the literature.
Protocols differ between the studies behind these lines.
Sample: plasma
Route: intravenous

SMILES | system | conditions | Vd
O=C(Nc1cc(F)c(F)c(F)c1)c1ccc(F)c(S(=O)(=O)NCc2cccc(B(O)O)c2)c1 | male Sprague-Dawley rat | 2 mg/kg | 11 L/kg
C=CC(=O)Nc1cc(Nc2nccc(Nc3cc(Cl)c(F)cc3C(C)(C)O)n2)c(OC)cc1N1CC[C@@H](N(C)C)C1 | Wistar rat | 3 mg/kg | 13.6 L/kg
COc1ccc2c(Cc3ccccc3F)c3[n+](cc2c1OC)CCc1cc2c(cc1-3)OCO2.[Br-] | rat | 5 mg/kg | 71.8 L/kg
CCCC[C@@H]1NC(=O)[C@H](Cc2ccc(O)cc2)NC(=O)[C@@H]2CCCN2C(=O)[C@H](CC(=O)O)NC(=O)[C@H](C)NC(=O)[C@H](Cc2ccccc2)NC(=O)[C@@H]2CSCCC(=O)N3CN(CN(C3)C(=O)CCSC[C@@H](C(=O)N[C@@H](CNC(=O)CCOCCOCCOCCOCCOCCOCCOCCOCCOCCOCCOCCOCCn3cc(CCC(=O)NCCC(=O)N(C)CC(=O)N(C)CC(=O)N(C)CC(=O)N(C)CC(=O)N(C)CC(=O)N(C)CC(=O)N(C)CC(=O)N(C)CC(=O)N(C)CC(=O)N(C)CC(=O)N[C@H]4CSCCC(=O)N5CN6CN(C5)C(=O)CCSC[C@H](NC(=O)[C@@H](CC(=O)O)NC(=O)[C@H](Cc5cccc7ccccc57)NC(=O)[C@@H]5CCCN5C4=O)C(=O)N[C@@H](CCSC)C(=O)N[C@@H](CCCCNC(=N)N)C(=O)N[C@@H](CC(=O)O)C(=O)N[C@@H](Cc4c[nH]c5ccccc45)C(=O)N[C@@H](CO)C(=O)N[C@@H]([C@@H](C)O)C(=O)N4CCC[C@H]4C(=O)N4C[C@H](O)C[C@H]4C(=O)N[C@@H](Cc4c[nH]c5ccccc45)C(=O)N[C@H](C(N)=O)CSCCC6=O)nn3)C(N)=O)NC1=O)C(=O)CCSC[C@H](NC(C)=O)C(=O)N[C@@H](CC(C)(C)C)C(=O)N1CCC[C@H]1C(=O)N[C@@H](CCC(=O)O)C(=O)N[C@H](C)C(=O)N1CCC[C@H]1C(=O)N[C@@H](Cc1ccc(O)cc1)C(=O)N2 | rat | 2 mg/kg | 0.46 L/kg
Oc1c(Br)cc(Cl)c2cccnc12 | Sprague-Dawley rat | 2 mg/kg | 21.3 L/kg
CCCC[C@@H]1NC(=O)[C@H](Cc2ccc(O)cc2)NC(=O)[C@@H]2CCCN2C(=O)[C@H](CC(=O)O)NC(=O)[C@H](C)NC(=O)[C@H](Cc2ccccc2)NC(=O)[C@@H]2CSCCC(=O)N3CN(CN(C3)C(=O)CCSC[C@@H](C(=O)N[C@@H](C)C(N)=O)NC1=O)C(=O)CCSC[C@H](NC(C)=O)C(=O)N[C@@H](CC(C)(C)C)C(=O)N1CCC[C@H]1C(=O)N[C@@H](CCC(=O)O)C(=O)N[C@H](CCCCNC(=O)CCc1cn(CCOCCOCCOCCOCCOCCOCCOCCOCCOCCOCCNC(=O)c3cc(C(=O)NCCOCCOCCOCCOCCOCCOCCOCCOCCOCCOCCn4cc(CCC(=O)NCCCC[C@H]5NC(=O)[C@H](CCC(=O)O)NC(=O)[C@@H]6CCCN6C(=O)[C@H](CC(C)(C)C)NC(=O)[C@@H](NC(C)=O)CSCCC(=O)N6CN7CN(C6)C(=O)CCSC[C@H](NC(=O)[C@H](Cc6ccc(O)cc6)NC(=O)[C@@H]6CCCN6C5=O)C(=O)N[C@@H](Cc5ccccc5)C(=O)N[C@@H](C)C(=O)N[C@@H](CC(=O)O)C(=O)N5CCC[C@H]5C(=O)N[C@@H](Cc5ccc(O)cc5)C(=O)N[C@@H](CCCC)C(=O)N[C@H](C(=O)N[C@@H](C)C(N)=O)CSCCC7=O)nn4)cc(C(=O)NCCOCCOCCOCCOCCOCCOCCOCCOCCOCCOCCn4cc(CCC(=O)N[C@H]5CSCCC(=O)N6CN7CN(C6)C(=O)CCSC[C@H](NC(=O)[C@@H](CC(=O)O)NC(=O)[C@H](Cc6cccc8ccccc68)NC(=O)[C@@H]6CCCN6C5=O)C(=O)N[C@@H](CCSC)C(=O)N[C@@H](CCCCNC(=N)N)C(=O)N[C@@H](CC(=O)O)C(=O)N[C@@H](Cc5c[nH]c6ccccc56)C(=O)N[C@@H](CO)C(=O)N[C@@H]([C@@H](C)O)C(=O)N5CCC[C@H]5C(=O)N5C[C@H](O)C[C@H]5C(=O)N[C@@H](Cc5c[nH]c6ccccc56)C(=O)N[C@H](C(N)=O)CSCCC7=O)nn4)c3)nn1)C(=O)N1CCC[C@H]1C(=O)N[C@@H](Cc1ccc(O)cc1)C(=O)N2 | rat | 2 mg/kg | 1 L/kg
CCNC(=O)c1nc(-c2ccc3[nH]c(-c4nc(C)no4)cc3c2)c(C)[nH]1 | Sprague-Dawley rat | 1 mg/kg | 1.3 L/kg
Cc1nc(Nc2ncc(C(=O)Nc3c(C)cccc3Cl)s2)cc(N2CCN(CCO)CC2)n1 | female Sprague-Dawley rat | 5 mg/kg | 4.6 L
Oc1cc(O)cc(-c2cc3ccc(O)cc3o2)c1 | male rat | 5 mg/kg | 0.393 L/kg
CCc1cc(C(=O)NC)c2nccc(N3CCc4c(cc(Cn5ccnc5)cc4-c4cn(C)nc4C(F)(F)F)C3=O)c2c1 | male Sprague-Dawley rat | 3 mg/kg | 1 L/kg
CCOC(=O)[C@@]12C[C@@H]1[C@@H](n1ccc3c(NC)nc(C#Cc4ccc(Cl)s4)nc31)[C@H](O)[C@@H]2O | male Sprague-Dawley rat | 0.5 mg/kg | 33.8 L/kg
COc1cc(F)ccc1-c1ncnc(Nc2cccc(C[S@](C)(=N)=O)c2)n1 | male Wistar rat |  | 1 L/kg
